Screening data (PubChem)
MrgX1 antagonist = antagonists of human MrgX1 receptor, primary screen, HEK293 cells, Fluo-4 calcium flux. actives 1.3% (n = 310,000). BAM8-22 antagonism; hits give low values. B-score at 10 µM. Mas-related G-protein coupled receptor member X1 (Homo sapiens), Q96LB2;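 active means calcium-response B-score plate-corrected more than 3 library SD below zero, starting fluorescence within 5 deviations, no agonist response on first addition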;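 further: peak minus trough fluorescence over baseline after final BAM8-22 challenge near maximal dose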
Target sequence (Q96LB2 whole entry, looked up): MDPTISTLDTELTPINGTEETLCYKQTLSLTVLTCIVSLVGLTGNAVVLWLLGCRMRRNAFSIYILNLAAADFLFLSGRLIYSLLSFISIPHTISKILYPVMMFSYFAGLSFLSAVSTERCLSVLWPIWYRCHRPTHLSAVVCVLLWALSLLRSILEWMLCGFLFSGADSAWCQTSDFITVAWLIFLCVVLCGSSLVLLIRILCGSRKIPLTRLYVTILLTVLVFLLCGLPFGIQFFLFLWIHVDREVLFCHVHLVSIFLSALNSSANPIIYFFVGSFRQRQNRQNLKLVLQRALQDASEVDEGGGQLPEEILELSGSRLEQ
MrgX1 agonist = agonists of human MrgX1 receptor, primary screen, HEK293 cells, Fluo-4 calcium flux. Mas-related G-protein coupled receptor member X1 (Homo sapiens), Q96LB2. Fluo-4 calcium fluorescence, agonist mode; hits give high values. B-score at 10 µM. actives 0.44% (n = 310,000). AID 588627, 2011;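 active means calcium response B-score plate-corrected fluorescence ratio at least 3 library SD, with starting fluorescence B-score inside 5 SD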
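Material: HEK293 cells stably expressing human MrgX1 receptor | Quantity: 15,000 cells per well | Times: Cells plated overnight, dye loaded 0.5 h 37 °C, 0.5 h room temperature | Measured by: Kinetic Fluo-4 NW fluorescence of intracellular calcium | Control set: Positive and negative controls per plate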
RGS4 inh = RGS4 inhibitors, primary screen, cell-based, HEK293 M3R inducible RGS4, calcium flux. Regulator of G-protein signaling 4 (Homo sapiens), P49798. Fluo-4 calcium flux; hits give high values; triggered by carbachol at its EC20. B-score at 10 µM. actives 0.45% (n = 310,000). AID 463165, 2010;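 active means B-score, a plate-corrected calcium signal, over three deviations above library mean, with baseline fluorescence within five deviations of library mean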;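 further: RGS4 expression induced by doxycycline in cells with stable M3 receptor; B-score is computed from the integrated fluorescence ratio over baseline after carbachol; higher B-score means a larger calcium signal and so more RGS4 inhibition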
Target sequence (P49798 whole entry, looked up): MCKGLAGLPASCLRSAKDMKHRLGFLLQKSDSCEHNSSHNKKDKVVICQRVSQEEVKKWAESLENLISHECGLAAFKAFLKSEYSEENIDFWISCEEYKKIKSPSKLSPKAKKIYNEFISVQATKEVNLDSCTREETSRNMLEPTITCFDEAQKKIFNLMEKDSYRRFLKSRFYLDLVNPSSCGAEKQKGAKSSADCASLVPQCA
MrgX1 PAM = positive allosteric modulators of MrgX1, primary screen, HEK293 cells, Fluo-4 calcium flux. B-score at 10 µM. AID 588675, 2011. FDSS; hits give high values. actives 0.63% (n = 310,000). Mas-related G-protein coupled receptor member X1 (Homo sapiens), Q96LB2;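 active means plate-corrected calcium response at least 3 library SD above typical, normal starting fluorescence, not activating the receptor alone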;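 further: compound read alongside a low EC10 to EC30 dose of BAM8-22 agonist; peak minus trough fluorescence over baseline measured at the second addition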
RGS4 act = RGS4 potentiators or activators, primary screen, cell-based, HEK293 M3R inducible RGS4, calcium flux. carbachol calcium flux Fluo4; hits give low values. B-score at 10 µM. actives 0.92% (n = 310,000). AID 463111, 2010;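 active means B-score of the integrated calcium signal more than 4 SD below the library mean, with starting fluorescence not abnormally high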;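 further: negative B-score means reduced calcium response which marks RGS4 activation or potentiation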
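Also added: carbachol at ECmax as muscarinic agonist stimulus; Assay system: HEK293 cells with stable M3R and inducible RGS4; Timing: overnight RGS4 induction, 30 min dye load 37 °C, 20 min compound RT; Measured by: Fluo4-AM (2 µM) calcium-flux fluorescence, kinetic read.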
Active calls of the source: *; i = inactive; . = no result shown. An excerpt weighted towards active compounds, which were near 3.5% of everything screened.

SMILES | MrgX1 antagonist | MrgX1 agonist | RGS4 inh | MrgX1 PAM | RGS4 act
CCC1CCCCN1S(=O)(=O)c1ccc([N+](=O)[O-])cc1 (configuration not stated) | i | i | i | i | -7.42*
CCOC(=O)NC(=O)COC(=O)CNC(=O)c1ccc(OCC)c(OCC)c1 | i | i | i | 8.94* | i
COc1ccc(/C=C2\Oc3cc(OCC(=O)N4CCC[C@H]4C(=O)O)ccc3C2=O)c(OC)c1 | i | i | i | i | i
CCNc1nc(CN2CCCCC2)nc2scc(-c3ccccc3)c12 | i | i | i | i | -7.15*
CCC1(C)Cc2c(sc3c2c(=O)n(C)c2nnc(SCC(=O)c4ccccc4)n32)CO1 (configuration not stated) | i | i | i | i | i
Cc1ccc(OCc2cc(C(=O)NC3CCc4ccccc43)no2)cn1 (configuration not stated) | -4.72* | i | i | i | i
COc1ccc(OC)c(/C=C2\Oc3cc(OCC(=O)N4CCC[C@H]4C(=O)O)ccc3C2=O)c1 | i | 31.4* | i | i | i
COc1ccc(N=CC2=C(O)CC(C)(C)CC2=O)cc1 | -6.54* | i | i | i | i
COc1ccc(OC)c(CCNC(=O)c2ccc3c(=O)[nH]c4c(C(=O)NC(C)C)sc(=S)n4c3c2)c1 | -8.04* | i | i | i | -8.75*
CCc1sc(NC(C)=O)nc1-c1ccccc1 | i | i | i | i | i
Cc1cc(C)c(S(=O)(=O)/N=C2/C=C(Sc3ncn[nH]3)C(=O)c3ccccc32)cc1C | i | i | . | 6.83* | .
COc1cc(/C=C2/CC/C(=C/c3ccc(O)c(OC)c3)C2=O)ccc1O | i | 57.8* | i | i | i
O=C(Cn1cnc2ccccc2c1=O)c1cccs1 | i | i | i | i | i
CC1=NNC(=O)C1C(c1ccc(Cl)cc1)C(C#N)C#N (configuration not stated) | i | i | i | i | i
COc1ccc(CCNC(=O)C(=O)NCC2CCCN2S(=O)(=O)c2ccc(OC)cc2)cc1 (configuration not stated) | i | i | i | i | -7.09*
CCC1CCCCN1CCCNC(=O)CSc1nc2nc(C)c(Cc3ccccc3Cl)c(C)n2n1 (configuration not stated) | i | i | i | i | -6.98*
COc1cc(/C=N\N=C2/SC(CC(=O)O)C(=O)N2c2ccc(O)cc2)ccc1O (configuration not stated) | -8.16* | i | i | i | i
CCCC(=O)NC(=S)Nc1ccccc1N1CCOCC1 | -7.75* | i | i | i | i
Cn1c(SCC(=O)N2CCCc3ccccc32)nnc1-c1c[nH]c2ccccc12 | i | i | i | i | i
O=C1ON=C(c2ccc(Cl)cc2)/C1=C/c1ccc(O)cc1 | i | 34.2* | i | i | i
CC1(C)CC(=O)C(C(c2ccco2)C2C(=O)CC(C)(C)CC2=O)C(=O)C1 | -6.82* | i | i | i | i
CC(CNCc1ccc2c(c1)OCO2)NCc1ccc2c(c1)OCO2 (configuration not stated) | i | i | i | i | i
O=C(CCN1c2ccccc2Sc2ccccc21)Oc1ccccc1 | i | i | i | i | i
Cc1ccc(C(=O)N2CCN(c3ncnc4c(-c5ccccc5)nsc34)CC2)cc1 | i | i | i | i | i
O=[N+]([O-])c1ccc(C2CCCC/C2=N/OCc2ccccc2F)c([N+](=O)[O-])c1 (configuration not stated) | i | i | i | i | -7.72*
SMILES | MrgX1 antagonist | MrgX1 agonist | RGS4 inh | MrgX1 PAM | RGS4 act
C=CCNC(=S)Nc1ccc(Cl)c(S(=O)(=O)N2CCOCC2)c1 | i | i | i | i | i
Cc1c(C=O)c2ccccn2c1C(=O)c1ccc(Cl)c([N+](=O)[O-])c1 | -4.61* | i | i | i | i
COc1ccc(F)cc1S(=O)(=O)NCc1ccccc1 | i | i | i | i | i
COC(=O)CNc1cc(S(=O)(=O)N2CCCCC2)ccc1Oc1ccc(C(=O)OC)cc1 | i | i | i | i | i
COc1cc(/C=N/NC(=S)NCCN2CCOCC2)cc(OC)c1OC | i | i | i | i | i
COc1cccc(NC(=O)C2CCCN2C(=O)Nc2ccccc2)c1 (configuration not stated) | i | i | i | i | i
N#CC1=C(N)Oc2cc(N)ccc2C1c1ccc(Cl)cc1 (configuration not stated) | i | i | i | i | i
O=C(Nc1ccc(Cl)cc1)Nc1ccc(N2CCCC2)c(S(=O)(=O)Nc2ccccc2Cl)c1 | -5.98* | i | i | i | i
CCn1c(=O)cc(OCC(=O)NCCc2cccc(C)c2)c2ccccc21 | i | i | i | i | i
Cn1c(=O)c(=O)n(C)c2cc(S(=O)(=O)N3CCCC3C(=O)Nc3ccc(F)cc3)ccc21 (configuration not stated) | i | i | i | i | i
NC1=NC[C@@H](Cc2ccc(O)cc2)N1CCc1cc(C(F)(F)F)cc(C(F)(F)F)c1 | i | i | i | i | i
CCc1cccc(NC(=O)CN(C)S(=O)(=O)c2cccs2)c1 | i | i | i | i | i
COc1ccc(CC(=O)NC(C)c2nnc(SCC(=O)c3ccc(Br)cc3)n2C)cc1 (configuration not stated) | -7.39* | i | i | i | i
COc1cc(C2NC(C(=O)O)Cc3c2[nH]c2ccccc32)cc(OC)c1OC (configuration not stated) | i | i | i | i | i
COc1ccc(/C(N)=N/OC(=O)c2cccs2)cc1 | i | i | i | i | i
CCCS(=O)(=O)N1CCC(C(=O)NCCN(CC)c2ccccc2)CC1 | i | i | i | i | i
O=[N+]([O-])c1ccccc1S(=O)(=O)N1CCN(C2CCN(Cc3ccccc3)CC2)CC1 | i | i | i | i | -7.34*
C=CCN(c1ccccc1)S(=O)(=O)c1ccc(Cl)c(C(=O)OCC(=O)c2[nH]c(C)c(C(C)=O)c2C)c1 | i | i | i | i | i
CC1CN(C(=O)CCC(=O)NCc2ccc(F)cc2)c2ccccc2S1 (configuration not stated) | i | i | i | i | i
Cc1ccc(OC(=O)c2cccc([N+](=O)[O-])c2)c(-n2nc3ccccc3n2)c1 | i | i | i | i | i
